Assay outcomes: PubChem BioAssay, several laboratories
PPC-1+TRAIL kill: kills PPC-1 cancer cells in the presence of TRAIL; PPC-1 cells + TRAIL, ATPLite viability luminescence; cell killing (% activity), % at 4 µM or 5 µM; actives 0.41% (n = 220,000); AID 1443;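 active = cell killing above 50% in the first pass at 4 µM, then a duplicate retest at 5 µM averaging 50% or more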;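 note: plate controls were cells with TRAIL plus DMSO for no effect and medium-only wells lacking cells for full effect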
PKD1 kinase inh: PKD1 (human) kinase inhibition; inhibition, % (test concentration not listed); PKD1 kinase fluorescence polarization assay; actives 0.056% (n = 200,000); in the data active = inhibition above about 50%
Wee1 stabilizer: inhibitors of human Wee1 degradation. P30291. HeLa Luc-Wee1K328M stability, luciferase luminescence; 100% = proteasome inhibitor MG132 effect. reporter increase, % at 5 µM. actives 1.2% (n = 220,000). AID 1321;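 active = activation above the mean of all tested compounds plus 3 SD, set per screening run, cut at about 8.8% in these data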;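 note: cells exposed to compound for 20 h before luminescence read; 0% = DMSO alone and 100% = MG132 at 30 µM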
Target sequence (P30291 whole entry K328M): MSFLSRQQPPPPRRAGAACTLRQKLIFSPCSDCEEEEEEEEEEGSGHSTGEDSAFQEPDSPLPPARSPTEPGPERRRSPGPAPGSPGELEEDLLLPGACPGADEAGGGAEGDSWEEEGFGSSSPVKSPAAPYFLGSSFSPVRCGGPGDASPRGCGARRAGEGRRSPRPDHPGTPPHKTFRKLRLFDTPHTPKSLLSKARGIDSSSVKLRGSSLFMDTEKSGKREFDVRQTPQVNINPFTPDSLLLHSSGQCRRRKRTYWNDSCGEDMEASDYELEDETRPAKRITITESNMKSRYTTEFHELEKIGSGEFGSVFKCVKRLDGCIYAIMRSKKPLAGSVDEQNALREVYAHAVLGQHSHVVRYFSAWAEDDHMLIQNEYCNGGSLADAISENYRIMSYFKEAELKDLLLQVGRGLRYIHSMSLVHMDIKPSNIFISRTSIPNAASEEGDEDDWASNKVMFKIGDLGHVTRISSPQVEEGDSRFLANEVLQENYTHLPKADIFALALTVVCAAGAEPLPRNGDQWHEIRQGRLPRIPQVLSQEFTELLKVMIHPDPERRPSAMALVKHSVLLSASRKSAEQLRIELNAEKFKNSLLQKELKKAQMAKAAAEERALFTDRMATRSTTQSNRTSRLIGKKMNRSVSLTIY
FLuc stim CS: firefly luciferase counter-screen for stimulation assays | P08659 | 200,000 tested, under 10 active | activation factor at 10 µM | ATPlite luciferase biochemical, luminescence, 10 min; 0 = ATP-free wells, 1 = DMSO control;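 active = luciferase activation factor, scaled between plate controls, of at least 2 with compound at 10 µM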
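assay system = Luciferase/luciferin detection reagent, cell-free biochemical luciferase assay | also added = ATP substrate | times = 10 min post-reagent at room temperature | measured by = luminescence from luciferase reaction | measure = luciferase activation, seen as luminescence increase over controls | benchmarks = low control with PBS replacing ATP, high control enzyme plus ATP without compound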
FLuc inh counter: Photinus pyralis luciferase inhibition counter-screen | ATPLite firefly luciferase biochemical luminescence, 10 min | inhibition, % at 10 µM | actives 1.5% (n = 200,000) | AID 1006 | P08659;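 active = inhibition above about 50% when tested at 10 µM, limit read from the data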
TRAIL sens C8: caspase-8 TRAIL sensitization | NB7+C8 cells + TRAIL, ATPlite viability luminescence | inhibition (viability loss, TRAIL sensitization), % at 10 µM | actives 1% (n = 360,000);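 active = compounds causing at least 50% loss of cell viability in the single-dose screen, relative to plate controls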
FP interf 140K: interferes with fluorescence polarization in PKD inhibitor counter-screen; shares compounds with PKD1 kinase inh; PKD1 FP assay interference counter-screen; inhibition, % at 10 µM; 85 tested, under 10 active; call rule not given here
Wee1 stab conf: human Wee1 degradation inhibition, confirmation; shares compounds with Wee1 stabilizer; HeLa Luc-Wee1K328M degradation, luminescence; vehicle 0%, proteasome-blocked wells 100%; activation, % at 5 µM; actives 4% (n = 1,100); in the data active = activation above about 8.9%
Starred values were filed as active, the others as inactive; · = no result shown. Most compounds without a hit are left out; they make up all but 2.2% or so of the library.

SMILES	PPC-1+TRAIL kill	PKD1 kinase inh	Wee1 stabilizer	FLuc stim CS	FLuc inh counter	TRAIL sens C8	Wee1 stab conf	others
O=C(N/N=C/c1ccc[nH]1)c1ccc(O)cc1	8	-2	5	0.8	18	5	·
O=C(O)CSc1nc2ccccc2o1	14	-3	-3	1.1	-5	0	·
CCCNC(=O)CN(c1ccc(F)cc1)S(=O)(=O)c1ccc2c(c1)OCCO2	2	56*	0	1	-3	-9	·	FP interf 140K=-14
N#Cc1ccc(S(=O)(=O)N2CCc3[nH]c4ccc(F)cc4c3C2)cc1	-5	·	-4	·	·	-8	·
COc1cccc(NC(=O)CCS(=O)(=O)c2ccc3c(c2)oc(=O)n3C)c1	·	·	·	·	·	-17	·
C/C(=N\N=C(N)N)c1ccc(Cl)c(Cl)c1	18	0	0	1.1	-5	18	·
O=S(=O)(c1ccc(S(=O)(=O)N(Cc2ccco2)Cc2ccccc2Cl)cc1)N1CCCC1	22	-5	27*	1	3	12	2
COc1ccc(C2C(C(=O)c3cccs3)=C(O)C(=O)N2c2nncs2)cc1 (stereo not given)	10	67*	-2	1	-2	3	·	FP interf 140K=34
Cc1cccc(N2CCN(C(=O)c3cccc(N4CCCC4=O)c3)C(C)C2)c1 (stereo not given)	·	·	·	·	·	22	·
O=C(CN1CCOCC1)N/N=C/C=C/c1ccccc1	-4	0	23*	1	-4	4	0
COc1ccc2nc(NC(C)=O)sc2c1	10	-1	-2	0.9	9	7	·
Cc1ccc2nc(SCC(=O)NCC3CCCO3)c(C#N)cc2c1 (stereo not given)	7	-5	12*	1	-4	9	3
COc1ccc(N2CCN(C(=O)CCN3C(=S)NC(C)(C)CC3C)CC2)cc1 (stereo not given)	-9	-4	11*	1	-3	6	3
Cc1c(Cl)ccc2c(C(N)=O)cc(-c3ccccn3)nc12	8	-5	2	1	-4	-10	·
Cc1cnc(N=Nc2ccccc2)[nH]1	·	·	·	·	·	13	·
CCOc1ccc(NC(=O)Nc2cccc(C)n2)cc1	·	·	·	·	·	13	·
CCOC(=O)CSc1nnc(CNC(=O)c2ccc(OC)cc2)n1-c1ccc(OC)cc1	-5	-8	-1	1.1	-5	-10	·
Cc1cccc(Nc2nnc(SCC(=O)c3c(N)n(C4CC4)c(=O)[nH]c3=O)s2)c1	·	·	·	·	·	49	·
CC(=O)Nc1ccc(N2CCCCC2)cc1	12	-4	12*	1	-4	-2	2
CSc1nc(N(C)CCO)c2sc3nc(-c4ccco4)c4c(c3c2n1)CCC4	6	7	0	1	-5	-2	·
CC(=O)Nc1ccc(C(=O)CSc2nnc(-c3ccccc3F)n2CCc2ccccc2)cc1	·	·	·	·	·	0	·
CCCCN1CNC(=S)N(CCc2ccccc2)C1	8	-8	12*	1.1	-9	6	3
C=CCNC(=S)NCC=C	7	·	0	·	·	-11	·
N=c1c2c3c(sc2ncn1Cc1ccco1)CCCCC3	29	5	12*	0.9	7	-1	-2
CCn1cc([N+](=O)[O-])c(C(=O)NCc2ccc3c(c2)OCO3)n1	·	·	·	·	·	-1	·
SMILES	PPC-1+TRAIL kill	PKD1 kinase inh	Wee1 stabilizer	FLuc stim CS	FLuc inh counter	TRAIL sens C8	Wee1 stab conf	others
CCOC(=O)Nc1ccc2c(c1)N(C(=O)N1CCN(C)CC1)c1ccccc1CC2	6	-2	0	0.7	33	9	·
O=C(CSc1ccc(F)cc1)NC1CCCCC1	6	1	12*	1	-4	-3	2
CCN(C(=O)CSc1nnc(C)n1Cc1ccccc1)C1CCS(=O)(=O)C1 (stereo not given)	4	-8	13*	1	0	-7	0
C/C(=N\NC(=O)c1ccc(N2CCCC2=O)cc1)c1ccncc1	-1	·	15*	·	·	3	0
O=C1COc2ccc(S(=O)(=O)N3CCC(C(=O)NCc4ccccc4)CC3)cc2N1	·	·	·	·	·	16	·
O=C(Nc1ccc(CN2CCOCC2)cc1)c1ccc(-c2cccc(Cl)c2)o1	18	86*	3	1	5	15	·	FP interf 140K=-16
O=C(CN1CCN(S(=O)(=O)c2cccc(Br)c2)CC1)N1CCCCC1	·	·	·	·	·	-7	·
CCc1nc(C)cc2c1sc1ccccc12	8	·	25*	·	·	-3	1
Cn1c(=O)c(NCCO)c2c3c(cccc31)C(=O)c1ccccc1-2	-2	144*	-3	1.1	-5	-9	·	FP interf 140K=100*
Cc1ccc(C(=O)NC2CCSC2=O)cc1 (stereo not given)	22	6	2	1.1	-5	-3	·
COCCN(C(=O)COC(=O)c1ccc2ccccc2c1)c1c(N)n(Cc2ccccc2)c(=O)[nH]c1=O	·	·	·	·	·	-8	·
Cc1cc(-n2nnc3ccccc32)nc2ccccc12	15	-3	13*	1	0	-3	4
Cc1ccc(Nc2c(-c3ccc(N4CCOCC4)cc3)nc3ncccn23)cc1	14	-8	1	1	-2	-1	·
COc1cccc(CC2(CO)CCN(Cc3ccc(NC(C)=O)cc3)CC2)c1	9	3	22*	1.1	-8	-2	-2
Cc1c(N/N=C(\C#N)C(=O)c2ccc(Cl)cc2)c(=O)n(-c2ccccc2)n1C	1	62*	-2	1	-3	23	·	FP interf 140K=15
CC(C)(C)NC(=O)/C(=C/c1ccccc1F)NC(=O)c1ccc([N+](=O)[O-])cc1	7	8	15*	1	-5	-3	2
COc1ccc2nc3sc(C(=O)NCCCN4CCc5ccccc5C4)cc3cc2c1	0	56*	5	0.9	5	17	·	FP interf 140K=-17
Cc1ccc2c(CC(=O)N3CCc4ccccc43)coc2c1	41	-6	18*	0.7	34	25	2
O=C(O)Cn1c(CCS(=O)(=O)c2ccc(Br)cc2)nc2ccccc21	18	3	13*	1	-3	-2	-1
O=C(NC1CCCC1)C1CCN(C(=O)c2cc(Cl)ccc2Cl)CC1	·	·	·	·	·	4	·
Cc1cc(NC(=O)Cn2nc(C(=O)O)c3ccccc3c2=O)c([N+](=O)[O-])cc1C	·	·	·	·	·	-12	·
COc1ccc(C2CC(c3ccc4ccccc4c3)=NN2C(=O)COC(=O)C2CCC(=O)N2)cc1 (stereo not given)	0	-3	14*	1	-2	-7	8
COCC(C)n1c(C)cc(C(=O)COC(=O)c2nc3nc(C)cc(C)n3n2)c1C (stereo not given)	1	98*	-1	1.1	-6	-28	·	FP interf 140K=-6
Cn1c(OCc2cccnc2)nc2c1c(=O)n(Cc1ccc(Br)cc1)c(=O)n2C	20	97*	-3	1	-4	13	·	FP interf 140K=-4
